# In ChEMBL document CHEMBL1240354, “Efficacy of posaconazole against three clinical Aspergillus fumigatus isolates with mutations in the cyp51A gene” (Antimicrob Agents Chemother, 2010):
# Key:
# Aspergillus fumigatus [1] = assay: Antifungal activity against Aspergillus fumigatus isolate AZN 8196 harboring wild type Cyp51A protein by broth microdilution method; format: functional
# Outline: (§1)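 Broth microdilution followed CLSI M38A. Isolates were stored in 10% glycerol broth at −80°C and revived on Sabouraud dextrose agar with 0.02% chloramphenicol for 5 to 7 days at 35°C before testing.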
# Aspergillus fumigatus [2] = assay: Antifungal activity against Aspergillus fumigatus isolate V28-77 harboring M220I mutation in Cyp51A protein by broth microdilution method; format: functional; outline: as §1
# Aspergillus fumigatus [3] = assay: Antifungal activity against Aspergillus fumigatus isolate V52-35 harboring TR L98H mutation in Cyp51A protein by broth microdilution method; format: functional; outline: as §1
# Aspergillus fumigatus [4] = assay: Antifungal activity against Aspergillus fumigatus isolate V59-73 harboring G54W mutation in Cyp51A protein by broth microdilution method; format: functional; outline: as §1
# [5] = AUC in CD1 mouse infected with wild type Aspergillus fumigatus at 1 mg/kg, po qd for 14 days measured after 24 hrs post last dose by HPLC analysis; format: ADME, organism-based; design: time < 24 hr, dose 1 mg/kg, route oral; conditions: plasma
# Outline: (§2)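 Female CD-1 mice (4-5 weeks, 20-22 g) were infected via the lateral tail vein with the wild-type isolate. Oral posaconazole was given once daily from 24 h. On treatment day 2, orbital blood was taken predose and 0.5-24 h postdose, 3 mice per time point. Plasma was assayed by HPLC-fluorescence. Cmax was observed directly. AUC0–24 used the log-linear trapezoidal rule, and CL = dose/AUC0–24.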
# [6] = AUC in CD1 mouse infected with wild type Aspergillus fumigatus at 4 mg/kg, po qd for 14 days measured after 24 hrs post last dose by HPLC analysis; format: ADME, organism-based; design: time < 24 hr, dose 4 mg/kg, route oral; conditions: plasma; outline: as §2
# [7] = AUC in CD1 mouse infected with wild type Aspergillus fumigatus at 16 mg/kg, po qd for 14 days measured after 24 hrs post last dose by HPLC analysis; format: ADME, organism-based; design: time < 24 hr, dose 16 mg/kg, route oral; conditions: plasma; outline: as §2
# [8] = AUC in CD1 mouse infected with wild type Aspergillus fumigatus at 64 mg/kg, po qd for 14 days measured after 24 hrs post last dose by HPLC analysis; format: ADME, organism-based; design: time < 24 hr, dose 64 mg/kg, route oral; conditions: plasma; outline: as §2
# Mus musculus [9] = assay: Dose normalised AUC in CD1 mouse infected with wild type Aspergillus fumigatus at 1 mg/kg, po qd for 14 days measured after 24 hrs post last dose by HPLC analysis; format: ADME, organism-based; design: time < 24 hr, dose 1 mg/kg, route oral; conditions: in vivo; outline: as §2
# Mus musculus [10] = assay: Dose normalised AUC in CD1 mouse infected with wild type Aspergillus fumigatus at 4 mg/kg, po qd for 14 days measured after 24 hrs post last dose by HPLC analysis; format: ADME, organism-based; design: time < 24 hr, dose 4 mg/kg, route oral; conditions: in vivo; outline: as §2
# Mus musculus [11] = assay: Dose normalised AUC in CD1 mouse infected with wild type Aspergillus fumigatus at 16 mg/kg, po qd for 14 days measured after 24 hrs post last dose by HPLC analysis; format: ADME, organism-based; design: time < 24 hr, dose 16 mg/kg, route oral; conditions: in vivo; outline: as §2
# Mus musculus [12] = assay: Dose normalised AUC in CD1 mouse infected with wild type Aspergillus fumigatus at 64 mg/kg, po qd for 14 days measured after 24 hrs post last dose by HPLC analysis; format: ADME, organism-based; design: time < 24 hr, dose 64 mg/kg, route oral; conditions: in vivo; outline: as §2
# [13] = Apparent oral clearance in CD1 mouse infected with wild type Aspergillus fumigatus at 1 mg/kg, po qd for 14 days measured after 24 hrs post last dose by HPLC analysis; format: ADME, organism-based; design: dose 1 mg/kg, route oral; conditions: in vivo; outline: as §2
# [14] = Apparent oral clearance in CD1 mouse infected with wild type Aspergillus fumigatus at 4 mg/kg, po qd for 14 days measured after 24 hrs post last dose by HPLC analysis; format: ADME, organism-based; design: dose 4 mg/kg, route oral; conditions: in vivo; outline: as §2
# [15] = Apparent oral clearance in CD1 mouse infected with wild type Aspergillus fumigatus at 16 mg/kg, po qd for 14 days measured after 24 hrs post last dose by HPLC analysis; format: ADME, organism-based; design: dose 16 mg/kg, route oral; conditions: in vivo; outline: as §2
# [16] = Apparent oral clearance in CD1 mouse infected with wild type Aspergillus fumigatus at 64 mg/kg, po qd for 14 days measured after 24 hrs post last dose by HPLC analysis; format: ADME, organism-based; design: dose 64 mg/kg, route oral; conditions: in vivo; outline: as §2
# [17] = Plasma concentration in CD1 mouse infected with wild type Aspergillus fumigatus at 1 mg/kg, […] by HPLC analysis; format: ADME, organism-based; design: dose 1 mg/kg, route oral; conditions: po
# [18] = Plasma concentration in CD1 mouse infected with wild type Aspergillus fumigatus at 4 mg/kg, […] by HPLC analysis; format: ADME, organism-based; design: dose 4 mg/kg, route oral; conditions: po
# [19] = Plasma concentration in CD1 mouse infected with wild type Aspergillus fumigatus at 16 mg/kg, […] by HPLC analysis; format: ADME, organism-based; design: dose 16 mg/kg, route oral; conditions: po
# [20] = Plasma concentration in CD1 mouse infected with wild type Aspergillus fumigatus at 64 mg/kg, […] by HPLC analysis; format: ADME, organism-based; design: dose 64 mg/kg, route oral; conditions: po
# [21] = Cmax in CD1 mouse infected with wild type Aspergillus fumigatus at 1 mg/kg, po qd for 14 days measured after 24 hrs post last dose by HPLC analysis; format: ADME, organism-based; design: dose 1 mg/kg, route oral; conditions: in vivo; outline: as §2
# [22] = Cmax in CD1 mouse infected with wild type Aspergillus fumigatus at 4 mg/kg, po qd for 14 days measured after 24 hrs post last dose by HPLC analysis; format: ADME, organism-based; design: dose 4 mg/kg, route oral; conditions: in vivo; outline: as §2
# [23] = Cmax in CD1 mouse infected with wild type Aspergillus fumigatus at 16 mg/kg, po qd for 14 days measured after 24 hrs post last dose by HPLC analysis; format: ADME, organism-based; design: dose 16 mg/kg, route oral; conditions: in vivo; outline: as §2
# [24] = Cmax in CD1 mouse infected with wild type Aspergillus fumigatus at 64 mg/kg, po qd for 14 days measured after 24 hrs post last dose by HPLC analysis; format: ADME, organism-based; design: dose 64 mg/kg, route oral; conditions: in vivo; outline: as §2
# [25] = Tmax in CD1 mouse infected with wild type Aspergillus fumigatus at 1 mg/kg, […] by HPLC analysis; format: ADME, organism-based; design: dose 1 mg/kg, route oral; conditions: in vivo, po
# [26] = Tmax in CD1 mouse infected with wild type Aspergillus fumigatus at 4 mg/kg, […] by HPLC analysis; format: ADME, organism-based; design: dose 4 mg/kg, route oral; conditions: in vivo, po
# [27] = Tmax in CD1 mouse infected with wild type Aspergillus fumigatus at 16 mg/kg, […] by HPLC analysis; format: ADME, organism-based; design: dose 16 mg/kg, route oral; conditions: in vivo, po
# [28] = Tmax in CD1 mouse infected with wild type Aspergillus fumigatus at 64 mg/kg, […] by HPLC analysis; format: ADME, organism-based; design: dose 64 mg/kg, route oral; conditions: in vivo, po
# Aspergillus fumigatus [29] = assay: Ratio of AUC to MIC for wild type Aspergillus fumigatus infected in CD1 mouse; format: functional
# Outline: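 The ratio was calculated as AUC0–24 from the mouse PK study (oral posaconazole once daily, 1 to 64 mg/kg) divided by the CLSI M38A broth microdilution MIC.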
# Aspergillus fumigatus [30] = assay: Antifungal activity against wild type Aspergillus fumigatus infected in CD1 mouse assessed as increase in mouse survival rate administered orally qd for 14 days measured on day 15 post fungal infection; format: functional, organism-based
# Outline: (§3)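 Female CD-1 mice (4-5 weeks, 20-25 g, 11 per group) received an LD90 conidial inoculum of each isolate IV via the tail vein. Conidia were harvested in PBS/0.1% Tween 80, gauze-filtered and hemacytometer-counted. Posaconazole oral solution (1, 4, 16, 64 mg/kg) was given by gavage once daily for 14 days from 24 h post-infection; controls received saline. Survival was compared by log rank test, with survivors euthanized on day 15.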
# Aspergillus fumigatus [31] = assay: Antifungal activity against Aspergillus fumigatus isolate V52-35 harboring TR L98H mutation in Cyp51A protein infected in CD1 mouse assessed as increase in mouse survival rate administered orally qd for 14 days measured on day 15 post fungal infection; format: functional, organism-based; outline: as §3
# Aspergillus fumigatus [32] = assay: Antifungal activity against Aspergillus fumigatus isolate V28-77 harboring M220I mutation in Cyp51A protein infected in CD1 mouse assessed as increase in mouse survival rate administered orally qd for 14 days measured on day 15 post fungal infection; format: functional, organism-based; outline: as §3
# Aspergillus fumigatus [33] = assay: Antifungal activity against Aspergillus fumigatus isolate V59-73 harboring G54W mutation in Cyp51A protein infected in CD1 mouse assessed as increase in mouse survival rate administered orally qd for 14 days measured on day 15 post fungal infection; format: functional; outline: as §3
# Aspergillus fumigatus [34] = assay: Antifungal activity against Aspergillus fumigatus isolate V28-77 harboring M220I mutation in Cyp51A protein infected in CD1 mouse assessed as 50% effective pharmacodynamic index administered orally qd for 14 days measured post last dose; format: functional
# Outline: (§4)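 EI50 came from fitting a variable-slope Hill equation to AUC0–24/MIC ratio versus 14-day survival. AUCs were taken from the PK study in wild-type-infected mice at each dose (1-64 mg/kg oral, once daily). Ratios were log10-transformed before analysis.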
# Aspergillus fumigatus [35] = assay: Antifungal activity against Aspergillus fumigatus isolate V52-35 harboring TR L98H mutation in Cyp51A protein infected in CD1 mouse assessed as 50% effective pharmacodynamic index administered orally qd for 14 days measured post last dose; format: functional; outline: as §4
smiles,measurement,setting,value
CCC(C)n1ncn(-c2ccc(N3CCN(c4ccc(OCC5COC(Cn6cncn6)(c6ccc(Cl)cc6Cl)O5)cc4)CC3)cc2)c1=O (configuration not stated) [ITRACONAZOLE],MIC,Aspergillus fumigatus [1],0.125 µg/mL
same,MIC,Aspergillus fumigatus [2],> 16 µg/mL
same,MIC,Aspergillus fumigatus [3],> 16 µg/mL
same,MIC,Aspergillus fumigatus [4],> 16 µg/mL
CC[C@H](C)C[C@H](C)CCCCCCCCC(=O)N[C@H]1C[C@@H](O)[C@@H](NCCN)NC(=O)[C@@H]2[C@@H](O)CCN2C(=O)[C@H]([C@H](O)CCN)NC(=O)[C@H]([C@H](O)[C@@H](O)c2ccc(O)cc2)NC(=O)[C@@H]2C[C@@H](O)CN2C(=O)[C@H]([C@@H](C)O)NC1=O [CASPOFUNGIN],minimal effective concentration,Aspergillus fumigatus [1]; read-out: MEC,0.25 µg/mL
same,minimal effective concentration,Aspergillus fumigatus [2]; read-out: MEC,0.25 µg/mL
same,minimal effective concentration,Aspergillus fumigatus [3]; read-out: MEC,0.25 µg/mL
same,minimal effective concentration,Aspergillus fumigatus [4]; read-out: MEC,0.25 µg/mL
C[C@@H]1[C@H](O)[C@@H](C)/C=C/C=C/C=C/C=C/C=C/C=C/C=C/[C@H](O[C@@H]2O[C@H](C)[C@@H](O)[C@H](N)[C@@H]2O)C[C@@H]2O[C@](O)(C[C@@H](O)C[C@@H](O)[C@H](O)CC[C@@H](O)C[C@@H](O)CC(=O)O[C@H]1C)C[C@H](O)[C@H]2C(=O)O [AMPHOTERICIN B],MIC,Aspergillus fumigatus [1],0.5 µg/mL
same,MIC,Aspergillus fumigatus [2],0.5 µg/mL
same,MIC,Aspergillus fumigatus [3],0.5 µg/mL
same,MIC,Aspergillus fumigatus [4],0.5 µg/mL
C[C@@H](c1ncncc1F)[C@](O)(Cn1cncn1)c1ccc(F)cc1F [VORICONAZOLE],MIC,Aspergillus fumigatus [1],0.25 µg/mL
same,MIC,Aspergillus fumigatus [2],0.25 µg/mL
same,MIC,Aspergillus fumigatus [3],2 µg/mL
same,MIC,Aspergillus fumigatus [4],0.125 µg/mL
CC[C@@H]([C@H](C)O)n1ncn(-c2ccc(N3CCN(c4ccc(OC[C@@H]5CO[C@@](Cn6cncn6)(c6ccc(F)cc6F)C5)cc4)CC3)cc2)c1=O [POSACONAZOLE],MIC,Aspergillus fumigatus [1],0.031 µg/mL
same,MIC,Aspergillus fumigatus [2],0.5 µg/mL
same,MIC,Aspergillus fumigatus [3],0.5 µg/mL
same,MIC,Aspergillus fumigatus [4],> 16 µg/mL
same,AUC at 24 h,[5],10.2 µg·h/mL
same,AUC at 24 h,[6],45.1 µg·h/mL
same,AUC at 24 h,[7],159 µg·h/mL
same,AUC at 24 h,[8],297 µg·h/mL
same,AUC,Mus musculus [9],10.2 kg·h/L
same,AUC,Mus musculus [10],11.3 kg·h/L
same,AUC,Mus musculus [11],9.96 kg·h/L
same,AUC,Mus musculus [12],4.64 kg·h/L
same,CL/F,[13],1.67 mL/min/kg
same,CL/F,[14],1.5 mL/min/kg
same,CL/F,[15],1.67 mL/min/kg
same,CL/F,[16],3.67 mL/min/kg
same,concentration,[17],110 ng/mL
same,concentration,[18],940 ng/mL
same,concentration,[19],2700 ng/mL
same,concentration,[20],9330 ng/mL
same,Cmax,[21],980 ng/mL
same,Cmax,[22],3110 ng/mL
same,Cmax,[23],9030 ng/mL
same,Cmax,[24],17800 ng/mL
same,Tmax,[25],4 h
same,Tmax,[26],2 h
same,Tmax,[27],8 h
same,Tmax,[28],8 h
same,RatioAUC/MIC,Aspergillus fumigatus [29],1000
same,Activity,Aspergillus fumigatus [30],Dose-dependent effect
same,Activity,Aspergillus fumigatus [31],Dose-dependent effect
same,Activity,Aspergillus fumigatus [32],Dose-dependent effect
same,Activity,Aspergillus fumigatus [33],Dose-dependent effect
same,ED50,"Aspergillus fumigatus [33]; isolate V59-73, po",29 mg/kg
same,Activity,Aspergillus fumigatus [34],321
same,Activity,Aspergillus fumigatus [35],321
